This is a sample that favours compounds with a hit; in the whole collection about 2.9% have one here.
TRPC6 act – mouse TRPC6 channel activators, primary screen, cell-based, HEK293, membrane potential dye. actives 0.13% (n = 310,000). Short transient receptor potential channel 6 (Mus musculus), Q61143. HEK293-TRPC6 membrane potential dye fluorescence; stronger effect = higher value. B-score at 10 µM. AID 2550, 2010;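 active = B-score of the integrated fluorescence ratio above library mean plus 3 SD, and starting fluorescence ratio within library mean plus 5 SD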;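 also: higher score means more depolarization so channel activation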
Target sequence (Q61143 whole entry, looked up): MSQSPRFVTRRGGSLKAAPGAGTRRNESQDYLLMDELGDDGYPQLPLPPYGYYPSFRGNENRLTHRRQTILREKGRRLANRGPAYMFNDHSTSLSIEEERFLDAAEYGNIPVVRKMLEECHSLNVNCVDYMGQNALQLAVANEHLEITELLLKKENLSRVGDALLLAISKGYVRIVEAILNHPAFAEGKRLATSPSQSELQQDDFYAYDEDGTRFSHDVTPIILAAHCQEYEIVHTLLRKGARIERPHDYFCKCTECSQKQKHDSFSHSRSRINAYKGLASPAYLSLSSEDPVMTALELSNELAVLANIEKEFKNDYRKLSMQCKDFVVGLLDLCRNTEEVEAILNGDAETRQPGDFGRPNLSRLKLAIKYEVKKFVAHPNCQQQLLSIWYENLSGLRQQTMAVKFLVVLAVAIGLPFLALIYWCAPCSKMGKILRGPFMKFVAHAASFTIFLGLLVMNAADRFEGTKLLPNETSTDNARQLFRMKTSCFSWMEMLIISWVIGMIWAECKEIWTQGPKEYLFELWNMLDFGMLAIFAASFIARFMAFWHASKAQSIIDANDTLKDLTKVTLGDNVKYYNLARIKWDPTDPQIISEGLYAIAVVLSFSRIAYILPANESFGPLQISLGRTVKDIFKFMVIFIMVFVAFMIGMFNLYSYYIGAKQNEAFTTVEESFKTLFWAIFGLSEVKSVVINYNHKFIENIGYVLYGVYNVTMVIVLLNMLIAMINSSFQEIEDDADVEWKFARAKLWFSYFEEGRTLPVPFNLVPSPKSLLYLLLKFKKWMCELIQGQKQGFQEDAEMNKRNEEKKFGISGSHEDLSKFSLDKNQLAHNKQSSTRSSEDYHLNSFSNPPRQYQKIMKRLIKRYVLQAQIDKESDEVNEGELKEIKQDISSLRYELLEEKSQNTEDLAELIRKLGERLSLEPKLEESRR
TRPC4 PAM – positive allosteric modulators of TRPC4, primary screen, cell-based, mouse TRPC4beta, HEK293 mu-opioid, Fluo-4 calcium | B-score at 10 µM | Short transient receptor potential channel 4 (Mus musculus), Q9QUQ5 | AID 2227, 2009 | actives 0.42% (n = 310,000) | DAMGO EC20, Fluo-4 Ca2+ flux; stronger effect = higher value;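 active = B-score of calcium response area above 5 SD of library B-scores, with initial fluorescence ratio within 5 SD of library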
TRPC4 block – inhibitors of mouse TRPC4 channel, primary screen, Fluo4 calcium, HEK293 TRPC4beta/mu-opioid cells; DAMGO-evoked Fluo4 calcium flux; stronger effect = lower value; B-score at 10 µM; actives 0.39% (n = 300,000);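 active = B-score over 3 SD under the library average, no early fluorescence shift, positive overall ratio signal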
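material = TRPC4beta/mu-opioid receptor HEK293 cell line | probe or stimulus = sequential submaximal and maximal DAMGO stimulation | compound dosing = one concentration per compound | measured by = Fluo4 Ca2+ flux fluorescence | evaluation = integrated fluorescence ratio relative to baseline, converted to per-well B score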
TRPC4 agonist – activators of mouse TRPC4 channel, primary screen, Fluo4 calcium, HEK293 TRPC4beta/mu-opioid cells. Short transient receptor potential channel 4 (Mus musculus), Q9QUQ5. Fluo4 calcium fluorescence; stronger effect = higher value. B-score at 10 µM. actives 0.49% (n = 310,000);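 active = B-score above 5 SD of library B-scores, and initial fluorescence ratio not above library mean plus 5 SD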;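 also: positive B-score marks a calcium rise read as TRPC4 activation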
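Assay system: HEK293 stable line with TRPC4beta plus mu-opioid receptor. Times: dye 45 min RT, read 110 s. Measured by: kinetic Fluo4 calcium fluorescence. Measure: B score of integrated ratio. Controls: assay buffer as low control, maximal DAMGO as high control.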
Kir21 inh – inhibitors of mouse Kir2.1 inward-rectifier potassium channel; Inward rectifier potassium channel 2 (Mus musculus), P35561; HEK293-Kir2.1, FluxOR thallium flux fluorescence; stronger effect = lower value; actives 0.85% (n = 310,000); B-score at 10 µM;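 active = fluorescence ratio B-score at or below minus 3 SD of library scores, with starting-brightness B-score within 2 SD, cut at about -4.2 in these data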;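 also: channel flux triggered by added potassium and thallium sulfate stimulus; B-score of peak minus minimum fluorescence over baseline after thallium stimulus; more negative B-score means stronger Kir2.1 block with less thallium influx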
TRPC6 inhibitor – mouse TRPC6 channel inhibitors, primary screen, cell-based, HEK293, membrane potential dye | ACh-evoked depolarization; stronger effect = lower value | B-score at 10 µM | actives 1.1% (n = 310,000) | AID 2553, 2010;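 active = B-score under library mean minus 3 SD, initial fluorescence not abnormally high, positive integrated signal ratio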;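 also: B-score derived from integrated fluorescence ratio over the kinetic read; more negative B-score means stronger inhibition of depolarization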
Numbers stand for hits.

Results for CC(C)c1ccccc1NC(=O)CNCCc1ccc(C(F)(F)F)cc1 ?
TRPC6 act: inactive; TRPC4 PAM: inactive; TRPC4 block: inactive; TRPC4 agonist: inactive; Kir21 inh: inactive; TRPC6 inhibitor: inactive

What do the screens show for `CC(NC(=O)Cn1cccc1C(=O)c1ccccc1)c1ccccc1` (stereo not given)?
TRPC6 act: inactive; TRPC4 PAM: inactive; TRPC4 block: inactive; TRPC4 agonist: inactive; Kir21 inh: inactive; TRPC6 inhibitor: inactive

What do the screens show for `OC(COc1ccc(Cl)cc1)CN1CCC(Cc2ccccc2)CC1` (stereo not given)?
TRPC6 act: inactive; TRPC4 PAM: inactive; TRPC4 block: inactive; TRPC4 agonist: inactive; Kir21 inh: inactive; TRPC6 inhibitor: inactive

Results for Cn1cc(S(=O)(=O)Nc2ccc(F)c(Cl)c2)c(=O)n(C)c1=O ?
TRPC6 act: inactive; TRPC4 PAM: inactive; TRPC4 block: inactive; TRPC4 agonist: inactive; Kir21 inh: inactive; TRPC6 inhibitor: inactive

How did COc1ccc(C(=O)NNC(=O)C(=O)Nc2cccc3ccccc23)cc1 do in these assays?
TRPC6 act: inactive; TRPC4 PAM: inactive; TRPC4 block: inactive; TRPC4 agonist: inactive; Kir21 inh: inactive; TRPC6 inhibitor: inactive

What do the screens show for `CC(C)N1CCC(N2CCN(CC#Cc3ccccc3)CC2CCO)CC1` (stereo not given)?
TRPC6 act: inactive; TRPC4 PAM: inactive; TRPC4 block: inactive; TRPC4 agonist: inactive; Kir21 inh: inactive; TRPC6 inhibitor: inactive

How did Cc1ccc(Nc2[nH]c(=O)c3ccccc3c2C(=O)c2ccccc2)cc1 do in these assays?
TRPC6 act: inactive; TRPC4 PAM: inactive; TRPC4 block: inactive; TRPC4 agonist: inactive; Kir21 inh: inactive; TRPC6 inhibitor: inactive

What do the screens show for `OCC1(CCOc2ccccc2)CCN(Cc2cc(Cl)ccc2O)CC1`?
TRPC6 act: inactive; TRPC4 PAM: inactive; TRPC4 block: inactive; TRPC4 agonist: inactive; Kir21 inh: -4.6; TRPC6 inhibitor: inactive

Results for CCOc1cc(Br)ccc1S(=O)(=O)N1CC(C)OC(C)C1 (stereo not given) ?
TRPC6 act: inactive; TRPC4 PAM: inactive; TRPC4 block: inactive; TRPC4 agonist: 43; Kir21 inh: inactive; TRPC6 inhibitor: inactive

What do the screens show for `Fc1cccc(Nc2c3c(nc4ccccc24)CCC3)c1`?
TRPC6 act: inactive; TRPC4 PAM: inactive; TRPC4 block: -7; TRPC4 agonist: inactive; Kir21 inh: inactive; TRPC6 inhibitor: inactive

How did O=c1c2c(-c3ccccc3)csc2ncn1/N=C/c1cccc([N+](=O)[O-])c1O do in these assays?
TRPC6 act: inactive; TRPC4 PAM: inactive; TRPC4 block: -8; TRPC4 agonist: 68; Kir21 inh: inactive; TRPC6 inhibitor: inactive

What do the screens show for `COc1cc(/C=C(\C#N)C(=O)N2CCOCC2)cc(Br)c1O`?
TRPC6 act: inactive; TRPC4 PAM: inactive; TRPC4 block: inactive; TRPC4 agonist: inactive; Kir21 inh: inactive; TRPC6 inhibitor: inactive

Results for CCOC(=O)C1(CC2CC2)CCN(Cc2ccc(O)c(Cl)c2)CC1 ?
TRPC6 act: inactive; TRPC4 PAM: inactive; TRPC4 block: -7; TRPC4 agonist: 75; Kir21 inh: inactive; TRPC6 inhibitor: inactive

Results for C=CCc1ccccc1OCC(O)CN1CCN(c2ccccc2OC)CC1 (stereo not given) ?
TRPC6 act: inactive; TRPC4 PAM: inactive; TRPC4 block: -6; TRPC4 agonist: inactive; Kir21 inh: inactive; TRPC6 inhibitor: inactive

Results for CN(C)CC/C=C1\c2cc(F)ccc2CSc2ccccc21 ?
TRPC6 act: inactive; TRPC4 PAM: inactive; TRPC4 block: inactive; TRPC4 agonist: inactive; Kir21 inh: inactive; TRPC6 inhibitor: inactive

Results for c1ccc2c(c1)Sc1ccccc1-n1cnnc1-2 ?
TRPC6 act: inactive; TRPC4 PAM: inactive; TRPC4 block: inactive; TRPC4 agonist: inactive; Kir21 inh: inactive; TRPC6 inhibitor: inactive

Results for O=C(Nc1ccc2[nH]ncc2c1)c1ccccc1Cl ?
TRPC6 act: inactive; TRPC4 PAM: inactive; TRPC4 block: inactive; TRPC4 agonist: inactive; Kir21 inh: inactive; TRPC6 inhibitor: inactive

How did c1ccc(-n2cc(CNCCc3cscn3)c(-c3ccc4c(c3)OCO4)n2)cc1 do in these assays?
TRPC6 act: inactive; TRPC4 PAM: inactive; TRPC4 block: inactive; TRPC4 agonist: 46; Kir21 inh: inactive; TRPC6 inhibitor: inactive

What do the screens show for `CCc1cccc(C)c1NC(=S)NCc1ccccc1`?
TRPC6 act: inactive; TRPC4 PAM: inactive; TRPC4 block: inactive; TRPC4 agonist: inactive; Kir21 inh: inactive; TRPC6 inhibitor: inactive

Results for CC(C(=O)Nc1ccccc1Oc1ccccc1)c1ccccc1 (stereo not given) ?
TRPC6 act: inactive; TRPC4 PAM: inactive; TRPC4 block: inactive; TRPC4 agonist: inactive; Kir21 inh: -5; TRPC6 inhibitor: inactive

What do the screens show for `CC(C)NC(=O)C1CCCN(c2nnc(-n3cccc3)s2)C1` (stereo not given)?
TRPC6 act: inactive; TRPC4 PAM: inactive; TRPC4 block: inactive; TRPC4 agonist: inactive; Kir21 inh: inactive; TRPC6 inhibitor: inactive

How did CC1CCCN(C2=C(NS(=O)(=O)c3ccc(Br)cc3)C(=O)c3ccccc3C2=O)C1 (stereo not given) do in these assays?
TRPC6 act: inactive; TRPC4 PAM: 16; TRPC4 block: inactive; TRPC4 agonist: inactive; Kir21 inh: inactive; TRPC6 inhibitor: inactive

What do the screens show for `CN(Cc1cnn(C)c1)C(=O)c1ccc(OC2CCN(CCc3ccccc3)CC2)cc1`?
TRPC6 act: inactive; TRPC4 PAM: inactive; TRPC4 block: -6; TRPC4 agonist: inactive; Kir21 inh: inactive; TRPC6 inhibitor: inactive

How did O=C(/C(=C/c1ccccc1)n1cncn1)c1ccc(Cl)cc1Cl do in these assays?
TRPC6 act: inactive; TRPC4 PAM: inactive; TRPC4 block: inactive; TRPC4 agonist: inactive; Kir21 inh: -13; TRPC6 inhibitor: inactive

How did CCOC(=O)c1ccc2nc(CCC(=O)N[C@H](C(=O)OC)C(C)C)c(=O)n(CC)c2c1 do in these assays?
TRPC6 act: inactive; TRPC4 PAM: inactive; TRPC4 block: inactive; TRPC4 agonist: inactive; Kir21 inh: inactive; TRPC6 inhibitor: inactive

Results for COc1ccc(C(CNC(=O)c2ccc(S(=O)(=O)N(C)C)cc2)N(C)C)cc1 (stereo not given) ?
TRPC6 act: inactive; TRPC4 PAM: inactive; TRPC4 block: inactive; TRPC4 agonist: 242; Kir21 inh: inactive; TRPC6 inhibitor: inactive

What do the screens show for `CCn1cc(CN2CCC(n3nccc3NC(=O)CCOc3ccccc3)CC2)cn1`?
TRPC6 act: inactive; TRPC4 PAM: inactive; TRPC4 block: inactive; TRPC4 agonist: 72; Kir21 inh: inactive; TRPC6 inhibitor: inactive

Bioassay records from PubChem BioAssay.
